# Assay results taken from ChEMBL document CHEMBL1649486, “Comparative efficacies of telavancin and vancomycin in preventing device-associated colonization and infection by Staphylococcus aureus in rabbits” (2009).
# How the values were obtained:
# Assay type in all cases: functional
# Staphylococcus aureus [1] = assay: Antimicrobial activity against Staphylococcus aureus P1 by macrodilution method
# Outline: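 MIC and minimal bactericidal concentration determined in triplicate by standard broth macrodilution against MSSA clinical isolate P1.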
# Staphylococcus aureus [2] = assay: Antimicrobial activity against Staphylococcus aureus P1 infected in New Zealand rabbit assessed as decrease in catheter related infection rate at 15 mg/kg, iv (reference value: 100%); set-up: scale not given: the % may be the effect or the level left
# Outline: (§1)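 Female specific-pathogen-free New Zealand White rabbits, 4-7 months old, 3-4 kg, nine per group. Each got a single iv dose over ~2 min under anesthesia, with D5W as control. Six subcutaneous catheter segments per rabbit were surface-inoculated with 10^5 CFU MSSA P1. Infection = inoculated strain grown from both the device sonication culture and a swab of adjacent soft-tissue collection or wound discharge; rate = infected/total devices.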
# Staphylococcus aureus [3] = assay: Antimicrobial activity against Staphylococcus aureus P1 infected in New Zealand rabbit assessed as decrease in catheter bacterial colonization rate at 30 mg/kg, iv (reference value: 100%); set-up: scale not given: the % may be the effect or the level left
# Outline: (§2)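 Female specific-pathogen-free New Zealand White rabbits, 4-7 months old, 3-4 kg, nine per group. Each got a single iv dose over ~2 min under anesthesia, with D5W as control. Six 2-cm polyurethane catheter segments were implanted subcutaneously in the back, and each surface was inoculated with 10^5 CFU MSSA P1 in Trypticase soy broth. Explants were sonicated in 2 ml saline and the sonicate cultured (detection limit 10 CFU). Colonization = inoculated strain grown from sonicate; rate = colonized/total devices.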
# Staphylococcus aureus [4] = assay: Antimicrobial activity against Staphylococcus aureus P1 infected in New Zealand rabbit assessed as decrease in catheter related infection rate at 30 mg/kg, iv (reference value: 100%); set-up: scale not given: the % may be the effect or the level left; outline: as §1
# Staphylococcus aureus [5] = assay: Antimicrobial activity against Staphylococcus aureus P1 infected in New Zealand rabbit assessed as decrease in catheter related infection rate at 45 mg/kg, iv (reference value: 100%); set-up: scale not given: the % may be the effect or the level left; outline: as §1
# Staphylococcus aureus [6] = assay: Antimicrobial activity against Staphylococcus aureus P1 infected in New Zealand rabbit assessed as decrease in catheter bacterial colonization rate at 15 mg/kg, iv (reference value: 100%); set-up: scale not given: the % may be the effect or the level left; outline: as §2
# Staphylococcus aureus [7] = assay: Antimicrobial activity against Staphylococcus aureus P1 infected in New Zealand rabbit assessed as decrease in catheter bacterial colonization rate at 45 mg/kg, iv (reference value: 100%); set-up: scale not given: the % may be the effect or the level left; outline: as §2
Compound,MBC (Staphylococcus aureus [1]) [µg/mL],MIC (Staphylococcus aureus [1]) [µg/mL],Activity (Staphylococcus aureus [2]) [%],Activity (Staphylococcus aureus [3]) [%],Activity (Staphylococcus aureus [4]) [%],Activity (Staphylococcus aureus [5]) [%],Activity (Staphylococcus aureus [6]) [%],Activity (Staphylococcus aureus [7]) [%]
CCCCCCCCCCNCCN[C@@]1(C)C[C@H](O[C@H]2[C@H](Oc3c4cc5cc3Oc3ccc(cc3Cl)[C@@H](O)[C@@H](NC(=O)[C@@H](CC(C)C)NC)C(=O)N[C@@H](CC(N)=O)C(=O)N[C@H]5C(=O)N[C@H]3C(=O)N[C@H](C(=O)N[C@H](C(=O)O)c5cc(O)c(CNCP(=O)(O)O)c(O)c5-c5cc3ccc5O)[C@H](O)c3ccc(c(Cl)c3)O4)O[C@H](CO)[C@@H](O)[C@@H]2O)O[C@@H](C)[C@H]1O [TELAVANCIN],1,0.25,35,11,9,11,39,11
CN[C@H](CC(C)C)C(=O)N[C@H]1C(=O)N[C@@H](CC(N)=O)C(=O)N[C@H]2C(=O)N[C@H]3C(=O)N[C@H](C(=O)N[C@H](C(=O)O)c4cc(O)cc(O)c4-c4cc3ccc4O)[C@H](O)c3ccc(c(Cl)c3)Oc3cc2cc(c3O[C@@H]2O[C@H](CO)[C@@H](O)[C@H](O)[C@H]2O[C@H]2C[C@](C)(N)[C@H](O)[C@H](C)O2)Oc2ccc(cc2Cl)[C@H]1O [VANCOMYCIN],8,–,–,–,–,–,–,–
